Laboratory results as given in ChEMBL document CHEMBL5131497, “Design, Synthesis, and Characterization of TNP-2198, a Dual-Targeted Rifamycin-Nitroimidazole Conjugate with Potent Activity against Microaerophilic and Anaerobic Bacterial Pathogens” (J Med Chem, 2022).
≈ marks a conversion by molar mass, not a printed value.

How the values were obtained:
Actinomyces naeslundii = experiment: Antibacterial activity against Actinomyces naeslundii ATCC 1210; format: functional
Clostridioides difficile [1] = experiment: Antibacterial activity against Clostridioides difficile clinical isolate China; format: functional
Helicobacter pylori [2] = experiment: Antibacterial activity against Helicobacter pylori clinical isolate USA; format: functional
Helicobacter pylori [3] = experiment: Antibacterial activity against Helicobacter pylori clinical isolate China; format: functional
Staphylococcus aureus = experiment: Antibacterial activity against Staphylococcus aureus ATCC 29213; format: functional
Clostridioides difficile [4] = experiment: Antibacterial activity against Clostridioides difficile ATCC 9689; format: functional
Clostridioides difficile [5] = experiment: Antibacterial activity against rifampicin-resistant Clostridioides difficile harboring rpoBQ489K mutant; format: functional
Helicobacter pylori [6] = experiment: Antibacterial activity against Helicobacter pylori ATCC 700392 at 1:1 compound to metronidazole molar ratio measured after 5 days in presence of metronidazole by agar dilution method; format: functional; settings: ATCC 700392, 120 h, time 5 day
Summary of the method: (§1)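 Agar dilution per CLSI. Wild-type ATCC 700392 (CB1531) and its derivatives carry defined resistance determinants. Drugs, alone or in 1:1 molar mixtures, were diluted 2-fold from 100× stocks into Mueller–Hinton agar with aged (≥2 weeks) sheep blood (5% v/v). MIC read after 5 days at 35 °C under microaerobic conditions from a campylobacter gas-generating system.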

Helicobacter pylori [7] = experiment: Antibacterial activity against metronidazole-resistant Helicobacter pylori CB1573 harboring rdxAR16S mutant measured after 5 days by agar dilution method; format: functional; settings: CB1573, 120 h, time 5 day; summary of the method: as §1
Helicobacter pylori [8] = experiment: Antibacterial activity against metronidazole-resistant Helicobacter pylori CB1573 harboring rdxAR16S mutant at 1:1 compound to metronidazole molar ratio measured after 5 days in presence of metronidazole by agar dilution method; format: functional; settings: CB1573, 120 h, time 5 day; summary of the method: as §1
Helicobacter pylori [9] = experiment: Antibacterial activity against rifampicin-resistant Helicobacter pylori CB1903 harboring rpoBD530V mutant measured after 5 days by agar dilution method; format: functional; settings: CB1903, 120 h, time 5 day; summary of the method: as §1
Helicobacter pylori [10] = experiment: Antibacterial activity against rifampicin-resistant Helicobacter pylori CB1902 harboring rpoBV149F mutant at 1:1 compound to metronidazole molar ratio measured after 5 days in presence of metronidazole by agar dilution method; format: functional; settings: CB1902, 120 h, time 5 day; summary of the method: as §1
Helicobacter pylori [11] = experiment: Antibacterial activity against rifampicin-resistant Helicobacter pylori CB1903 harboring rpoBD530V mutant at 1:1 compound to metronidazole molar ratio measured after 5 days in presence of metronidazole by agar dilution method; format: functional; settings: CB1903, 120 h, time 5 day; summary of the method: as §1
Helicobacter pylori [12] = experiment: Antibacterial activity against rifampicin-resistant Helicobacter pylori CB1614 harboring rpoBL525I/D530N at 1:1 compound to metronidazole molar ratio measured after 5 days in presence of metronidazole by agar dilution method; format: functional; settings: CB1614, 120 h, time 5 day; summary of the method: as §1
Clostridioides difficile [13] = experiment: Antibacterial activity against rifampicin-resistant Clostridioides difficile CB1934 harboring rpoBQ489K mutant measured after 3 days; format: functional; settings: CB1934, 72 h, time 3 day
Clostridioides difficile [14] = experiment: Antibacterial activity against rifampicin-resistant Clostridioides difficile CB1934 harboring rpoBQ489K mutant at 1:1 compound to metronidazole molar ratio measured after 3 days in presence of metronidazole; format: functional; settings: CB1934, 72 h, time 3 day
Clostridioides difficile [15] = experiment: Antibacterial activity against fluoroquinolone-resistant Clostridioides difficile CB1939 at 1:1 compound to metronidazole molar ratio measured after 3 days in presence of metronidazole; format: functional; settings: CB1939, 72 h, time 3 day
Clostridioides difficile [16] = experiment: Antibacterial activity against fluoroquinolone-resistant Clostridioides difficile CB1941 harboring gyrAD71Y/T82A mutant measured after 3 days; format: functional; settings: CB1941, 72 h, time 3 day
Clostridioides difficile [17] = experiment: Antibacterial activity against fluoroquinolone-resistant Clostridioides difficile CB1941 harboring gyrAD71Y/T82A mutant at 1:1 compound to metronidazole molar ratio measured after 3 days in presence of metronidazole; format: functional; settings: CB1941, 72 h, time 3 day
Clostridioides difficile [18] = experiment: Antibacterial activity against rifampicin/fluoroquinolone-resistant Clostridioides difficile CB1940 harboring rpoBQ489K/gyrAA118S mutant measured after 3 days; format: functional; settings: CB1940, 72 h, time 3 day
Clostridioides difficile [19] = experiment: Antibacterial activity against rifampicin/fluoroquinolone-resistant Clostridioides difficile CB1940 harboring rpoBQ489K/gyrAA118S mutant at 1:1 compound to metronidazole molar ratio measured after 3 days in presence of metronidazole; format: functional; settings: CB1940, 72 h, time 3 day
Clostridioides difficile [20] = experiment: Antibacterial activity against rifampicin/fluoroquinolone-resistant Clostridioides difficile CB1942 harboring rpoBQ489K/gyrAD71Y/T82A mutant measured after 3 days; format: functional; settings: CB1942, 72 h, time 3 day
Clostridioides difficile [21] = experiment: Antibacterial activity against rifampicin/fluoroquinolone-resistant Clostridioides difficile CB1942 harboring rpoBQ489K/gyrAD71Y/T82A mutant at 1:1 compound to metronidazole molar ratio measured after 3 days in presence of metronidazole; format: functional; settings: CB1942, 72 h, time 3 day
[22] = tested on: Bacteroides thetaiotaomicron; experiment: Antibacterial activity against metronidazole-resistant Bacteroides thetaiotaomicron MMX 3409; format: functional
Bacteroides uniformis = experiment: Antibacterial activity against Bacteroides uniformis MMX 1277; format: functional
Bifidobacterium longum = experiment: Antibacterial activity against Bifidobacterium longum ATCC 15707; format: functional
Fusobacterium nucleatum = experiment: Antibacterial activity against Fusobacterium nucleatum ATCC 25586; format: functional
Gardnerella vaginalis [23] = experiment: Antibacterial activity against Gardnerella vaginalis ATCC 14018; format: functional
Gardnerella vaginalis [24] = experiment: Antibacterial activity against Gardnerella vaginalis ATCC 49145; format: functional
Peptostreptococcus sp. = experiment: Antibacterial activity against Peptostreptococcus magnus ATCC 14956; format: functional
[25] = tested on: Porphyromonas asaccharolytica; experiment: Antibacterial activity against metronidazole-resistant Prevotella asaccharolytica MMX 3552; format: functional
Prevotella bivia = experiment: Antibacterial activity against Prevotella bivia ATCC 29303/MMX 5718; format: functional
Prevotella disiens [26] = experiment: Antibacterial activity against Prevotella disiens MMX 3457; format: functional
Prevotella disiens [27] = experiment: Antibacterial activity against Prevotella disiens MMX 3446; format: functional
Prevotella intermedia = experiment: Antibacterial activity against Prevotella intermedia ATCC 25611 MMX 3002; format: functional
Veillonella parvula = experiment: Antibacterial activity against Veillonella parvula ATCC 17745 MMX 1272; format: functional
Clostridioides difficile [28] = experiment: Antibacterial activity against Clostridioides difficile BAA 1382; format: functional
Syrian golden hamster = experiment: Antibacterial activity against Clostridioides difficile UNT-103-1 infected in Syrian hamster assessed as mortality at 20 mg/kg, po administered once a daily for 5 days after 18 hrs post 10 mg/kg clindamycin treatment and measured upto 21 days; format: functional, Mesocricetus auratus; settings: time <= 21 day
Summary of the method: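 Male Golden Syrian hamsters (80-90 g), housed singly, were gavaged with C. difficile UNT103-1 grown in sporulation medium broth and diluted to OD600 1 in prereduced broth. […] From 18 h later, drug or vehicle was given by oral gavage once daily for 5 days. Survival was recorded through day 21.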

CO[C@H]1/C=C/O[C@@]2(C)Oc3c(C)c(O)c4c(O)c(c(/C=N/N5CCN(C)CC5)c(O)c4c3C2=O)NC(=O)/C(C)=C\C=C\[C@H](C)[C@H](O)[C@@H](C)[C@@H](O)[C@@H](C)[C@H](OC(C)=O)[C@@H]1C [RIFAMPIN]
MIC (Actinomyces naeslundii): 0.03 µg/mL (≈ 0.0365 µM) | MIC (Clostridioides difficile [1]): 0.06 µg/mL (≈ 0.0729 µM) | MIC90 (Clostridioides difficile [1]): ≥ 128 µg/mL | MIC (Helicobacter pylori [2]): ≥ 7 ng/mL | MIC (Helicobacter pylori [3]): ≤ 0.06 µg/mL | MIC90 (Helicobacter pylori [3]): 0.5 µg/mL (≈ 0.608 µM) | MIC (Staphylococcus aureus): 8 ng/mL (≈ 0.00972 µM) | MIC (Clostridioides difficile [4]): 1 ng/mL (≈ 0.00122 µM) | MIC (Clostridioides difficile [5]): 0.25 µg/mL (≈ 0.304 µM) | MIC (Helicobacter pylori [6]): 0.5 µg/mL | MIC (Helicobacter pylori [7]): 0.5 µg/mL (≈ 0.608 µM) | MIC (Helicobacter pylori [8]): 0.25 µg/mL | MIC (Helicobacter pylori [9]): > 32 µg/mL | MIC (Helicobacter pylori [10]): 8 µg/mL | MIC (Helicobacter pylori [11]): 16 µg/mL | MIC (Helicobacter pylori [12]): 8 µg/mL | MIC (Clostridioides difficile [13]): > 32 µg/mL | MIC (Clostridioides difficile [14]): 2 µg/mL | MIC (Clostridioides difficile [15]): ≤ 0.03 µg/mL | MIC (Clostridioides difficile [16]): ≤ 0.03 µg/mL | MIC (Clostridioides difficile [17]): ≤ 0.03 µg/mL | MIC (Clostridioides difficile [18]): > 32 µg/mL | MIC (Clostridioides difficile [19]): 2 µg/mL | MIC (Clostridioides difficile [20]): > 32 µg/mL | MIC (Clostridioides difficile [21]): 2 µg/mL | MIC [22]: 0.5 µg/mL (≈ 0.608 µM) | MIC (Bacteroides uniformis): 0.5 µg/mL (≈ 0.608 µM) | MIC (Bifidobacterium longum): 0.5 µg/mL (≈ 0.608 µM) | MIC (Fusobacterium nucleatum): 0.5 µg/mL (≈ 0.608 µM) | MIC (Gardnerella vaginalis [23]): 0.5 µg/mL (≈ 0.608 µM) | MIC (Gardnerella vaginalis [24]): 0.5 µg/mL (≈ 0.608 µM) | MIC (Peptostreptococcus sp.): 1 µg/mL (≈ 1.22 µM) | MIC [25]: 4 ng/mL (≈ 0.00486 µM) | MIC (Prevotella bivia): 0.5 µg/mL (≈ 0.608 µM) | MIC (Prevotella disiens [26]): 0.5 µg/mL (≈ 0.608 µM) | MIC (Prevotella disiens [27]): 0.12 µg/mL (≈ 0.146 µM) | MIC (Prevotella intermedia): 0.12 µg/mL (≈ 0.146 µM) | MIC (Veillonella parvula): 4 µg/mL (≈ 4.86 µM) | MIC (Clostridioides difficile [28]): 1 ng/mL (≈ 0.00122 µM)

CN[C@H](CC(C)C)C(=O)N[C@H]1C(=O)N[C@@H](CC(N)=O)C(=O)N[C@H]2C(=O)N[C@H]3C(=O)N[C@H](C(=O)N[C@H](C(=O)O)c4cc(O)cc(O)c4-c4cc3ccc4O)[C@H](O)c3ccc(c(Cl)c3)Oc3cc2cc(c3O[C@@H]2O[C@H](CO)[C@@H](O)[C@H](O)[C@H]2O[C@H]2C[C@](C)(N)[C@H](O)[C@H](C)O2)Oc2ccc(cc2Cl)[C@H]1O [VANCOMYCIN]
Activity (Syrian golden hamster): 80%
